Test [1] deals with Mycobacterium ulcerans. As to the kind of experiment: Antimicrobial activity against wild type Mycobacterium ulcerans ATCC 19423 infected BALB/c mouse assessed as delay to time to foodpad swelling. It counts as functional, organism-based.
Test [2] relates to Mycobacterium ulcerans. As to the kind of experiment: Antimicrobial activity against Mycobacterium ulcerans Mu1059 expressing luxAB from vibrio harveyi infected BALB/c mouse assessed as delay to time to foodpad swelling. It counts as functional. Summed up: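 Female BALB/c mice, 4 weeks old, were infected in the left hind footpad with 0.03 ml of bacterial suspension in PBS. From week 2 (lesion index 0), treatment ran for 4 weeks, 5 days/week, with drugs in water, 0.2 ml: RIF 10 mg/kg by gavage; STR or KAN 150 mg/kg subcutaneously. After treatment, 15 mice/group were scored weekly for 23 weeks; swelling was defined as lesion index 1.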

Test [3] deals with Mycobacterium ulcerans. As to the kind of experiment: Antimicrobial activity against Mycobacterium ulcerans Mu1059 expressing luxAB from vibrio harveyi infected BALB/c mouse assessed as reduction in foodpad CFU count after 4 weeks. The class given is functional, organism-based. Summed up:
(§1)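 Preventive footpad model in female BALB/c mice: treatment started 2 weeks post-infection and was given 5 days/week for 4 weeks (RIF 10 mg/kg gavage; STR 150 mg/kg s.c.). Five mice/group were sacrificed weekly. Footpads were minced in 2 ml PBS, and serial dilutions were plated in duplicate on selective 7H11 at 32°C for 3–4 months. Detection limit was 2 CFU/footpad. Log CFU was compared with day 0 by t test or ANOVA/Dunnett.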

The test system of test [4] is Mycobacterium ulcerans. As to the kind of experiment: Antimicrobial activity against wild type Mycobacterium ulcerans Mu1059 infected BALB/c mouse assessed as reduction in foodpad CFU count after 4 weeks.
The subject of test [5] is Mycobacterium ulcerans. As to the kind of experiment: Antimicrobial activity against recombinant Mycobacterium ulcerans Mu1059 expressing luxAB from vibrio harveyi infected BALB/c mouse assessed as reduction in foodpad relative light unit after 2 weeks relative to basal level. It counts as functional, organism-based. An outline of the steps: (§2)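 Same preventive schedule, with five mice/group sacrificed weekly. Each minced footpad homogenate (in 2 ml PBS) was read by taking a 200-µl sample, adding 20 µl of 1% decanal, and measuring light for 4 s immediately on a luminometer, in duplicate. Log-transformed RLU was compared with day 0 by unpaired t test or one-way ANOVA with Dunnett's posttest (alpha 0.05).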

Test [6] deals with Mycobacterium ulcerans. As to the kind of experiment: Antimicrobial activity against recombinant Mycobacterium ulcerans Mu1059 expressing luxAB from vibrio harveyi infected BALB/c mouse assessed as reduction in foodpad CFU count after 1 week relative to basal level. The class given is functional, organism-based. Summed up:
as §1

In test [7] the test system is Mycobacterium ulcerans. As to the kind of experiment: Antimicrobial activity against recombinant Mycobacterium ulcerans Mu1059 expressing luxAB from vibrio harveyi infected BALB/c mouse assessed as reduction in foodpad relative light unit after 1 week relative to basal level. The class given is functional, organism-based. Summed up: as §2
For test [8], the system named is Mycobacterium ulcerans. As to the kind of experiment: Antimicrobial activity against recombinant Mycobacterium ulcerans Mu1059 expressing luxAB from vibrio harveyi infected BALB/c mouse assessed as reduction in foodpad CFU count after 2 weeks relative to basal level. It counts as functional, organism-based. Summed up:
as §1

The record followed here is ChEMBL document CHEMBL1687835, “Using bioluminescence to monitor treatment response in real time in mice with Mycobacterium ulcerans infection” (2011).

Active and inactive are the calls of the source.

On to `NC[C@H]1O[C@H](O[C@H]2[C@H](O)[C@@H](O[C@H]3O[C@H](CO)[C@@H](O)[C@H](N)[C@H]3O)[C@H](N)C[C@@H]2N)[C@H](O)[C@@H](O)[C@@H]1O` [KANAMYCIN], for which the result in test [1] and in test [3] was inactive. In addition, in test [2], the Time was 3 weeks. In addition, the result in test [4] was Active.

As for `CN[C@@H]1[C@H](O[C@H]2[C@H](O[C@H]3[C@H](O)[C@@H](O)[C@H](N=C(N)N)[C@@H](O)[C@@H]3N=C(N)N)O[C@@H](C)[C@]2(O)C=O)O[C@@H](CO)[C@H](O)[C@H]1O`, the outcome in test [1] was inactive. Also, the result in test [5], in test [6], in test [7], in test [3] and in test [8] was Active.
